Values after ≈ are worked out from the molar mass of the structure shown. Values joined by “and” are separate entries in the source; they are usually repeats but may differ in a detail not shown here. Equal values may be shown once.
Columns and labels:
[1] = Cytotoxicity against human HeLa cells assessed as reduction in cell viability after 48 hrs by neutral red dye-based assay; type: functional
Outline: (§1)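 Cell lines from ATCC, seeded at 25 000 cells/well and incubated 24 h. Samples added at several concentrations, then 48 h further incubation. Viability read by modified Neutral Red uptake. IC50 taken from dose–response curves of percent decrease in viability against concentration. Doxorubicin positive control, DMSO vehicle control.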

Cryptococcus neoformans [2] = assay: Fungicidal activity against Cryptococcus neoformans ATCC 90113 after 70 to 74 hrs by broth microdilution method; type: functional
Outline: (§2)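 Fungicidal end point from the broth microdilution plates (20% DMSO–saline serial dilutions, duplicate wells, OD630-corrected inocula, amphotericin B control). 5 μL from each clear well transferred to agar and incubated. MFC is the lowest test concentration allowing no growth on agar.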

[3] = Cytotoxicity against pig LLC-PK1 cells assessed as reduction in cell viability after 48 hrs by neutral red dye-based assay; type: toxicity; conditions: pig (Sus scrofa); outline: as §1
[4] = Cytotoxicity against human SKOV3 cells assessed as reduction in cell viability after 48 hrs by neutral red dye-based assay; type: functional; conditions: SK-OV-3, 48 h; outline: as §1
Nakaseomyces glabratus [5] = assay: Antimicrobial activity against Candida glabrata ATCC 90030 after 46 to 50 hrs by broth microdilution method; type: functional
Outline: (§3)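 Modified CLSI broth microdilution. Samples serially diluted in 20% DMSO–saline and plated in duplicate. Inocula set by correcting OD630 of suspensions in incubation broth to final target inocula. Amphotericin B drug control. Plates read before and after incubation at 530 nm, or at 544ex/590em for A. fumigatus. IC50 is the concentration giving 50% growth relative to controls. MIC is the lowest concentration allowing no growth.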

Staphylococcus aureus [6] = assay: Antimicrobial activity against methicillin-resistant Staphylococcus aureus ATCC 33591 by broth microdilution method; type: functional
Cryptococcus neoformans [7] = assay: Antimicrobial activity against Cryptococcus neoformans ATCC 90113 after 70 to 74 hrs by broth microdilution method; type: functional; outline: as §3
[8] = Cytotoxicity against African green monkey Vero cells assessed as reduction in cell viability after 48 hrs by neutral red dye-based assay; type: toxicity; conditions: African green monkey (Chlorocebus sabaeus); outline: as §1
[9] = Cytotoxicity against human KB cells assessed as reduction in cell viability after 48 hrs by neutral red dye-based assay; type: functional; outline: as §1
[10] = Cytotoxicity against human SK-MEL cells assessed as reduction in cell viability after 48 hrs by neutral red dye-based assay; type: functional; outline: as §1
Staphylococcus aureus [11] = assay: Antimicrobial activity against Staphylococcus aureus ATCC 29213 by broth microdilution method; type: functional
[12] = Cytotoxicity against human BT549 cells assessed as reduction in cell viability after 48 hrs by neutral red dye-based assay; type: functional; conditions: BT-549, 48 h; outline: as §1
Pichia kudriavzevii [13] = assay: Antimicrobial activity against Candida krusei ATCC 6258 after 46 to 50 hrs by broth microdilution method; type: functional; outline: as §3
Nakaseomyces glabratus [14] = assay: Fungicidal activity against Candida glabrata ATCC 90030 after 46 to 50 hrs by broth microdilution method; type: functional; outline: as §2
Candida albicans [15] = assay: Antimicrobial activity against Candida albicans ATCC 90028 after 46 to 50 hrs by broth microdilution method; type: functional; outline: as §3
Pichia kudriavzevii [16] = assay: Fungicidal activity against Candida krusei ATCC 6258 after 46 to 50 hrs by broth microdilution method; type: functional; outline: as §2
Candida albicans [17] = assay: Fungicidal activity against Candida albicans ATCC 90028 after 46 to 50 hrs by broth microdilution method; type: functional; outline: as §2
Aspergillus fumigatus [18] = assay: Antimicrobial activity against Aspergillus fumigatus ATCC 204305 after 46 to 50 hrs by broth microdilution method; type: functional; outline: as §3
Aspergillus fumigatus [19] = assay: Fungicidal activity against Aspergillus fumigatus ATCC 204305 after 46 to 50 hrs by broth microdilution method; type: functional; outline: as §2
Staphylococcus aureus [20] = assay: microbe, parasite or virus in culture; conditions: ATCC 29213
Staphylococcus aureus [21] = assay: microbe, parasite or virus in culture; conditions: ATCC 33591
[22] = Nakaseomyces glabratus, ATCC 90030

Row | Structure (SMILES) | IC50 (Nakaseomyces glabratus [5]; [22]) | MIC (Nakaseomyces glabratus [5]; [22]) | IC50 (Cryptococcus neoformans [7]) | MIC (Cryptococcus neoformans [7]) | IC50 (Pichia kudriavzevii [13]) | IC50 [1] | MFC (Cryptococcus neoformans [2]) | IC50 at 48 h [3] | IC50 [4] | IC50 at 48 h [8] | IC50 [9] | IC50 [10] | IC50 [12] | MFC (Nakaseomyces glabratus [14]) | further results
1 | O=Cc1c(O)cc(O)c(C(=O)CCc2ccccc2)c1O | 11.3 µM | 69.9 µM (≈ 20 µg/mL) | 10.5 µM | 17.4 µM (≈ 4.98 µg/mL) |  | > 10 µM | 17.4 µM (≈ 4.98 µg/mL) | > 10 µM | > 10 µM | > 10 µM | > 10 µM | > 10 µM | > 10 µM |  | IC50 (Staphylococcus aureus [6]): 36.6 µM; IC50 (Staphylococcus aureus [11]): 17.4 µM
2 | O=Cc1c(O)cc(O)c(C(=O)/C=C/c2ccccc2)c1O |  |  | 24.5 µM | 70.4 µM (≈ 20 µg/mL) | 34.1 µM | > 10 µM | 70.4 µM (≈ 20 µg/mL) | > 10 µM | > 10 µM | > 10 µM | > 10 µM | > 10 µM | > 10 µM | 70.4 µM (≈ 20 µg/mL) | IC50 (Candida albicans [15]): 68.9 µM; IC50 (Nakaseomyces glabratus [5]): 10 µM and 35.2 µM
3 | C[C@@H]1[C@H](O)[C@@H](C)/C=C/C=C/C=C/C=C/C=C/C=C/C=C/[C@H](O[C@@H]2O[C@H](C)[C@@H](O)[C@H](N)[C@@H]2O)C[C@@H]2O[C@](O)(C[C@@H](O)C[C@@H](O)[C@H](O)CC[C@@H](O)C[C@@H](O)CC(=O)O[C@H]1C)C[C@H](O)[C@H]2C(=O)O [AMPHOTERICIN B] | 0.2 µM | 0.7 µM (≈ 0.647 µg/mL) | 0.2 µM | 0.3 µM (≈ 0.277 µg/mL) | 0.6 µM |  | 0.3 µM (≈ 0.277 µg/mL) |  |  |  |  |  |  | 0.7 µM (≈ 0.647 µg/mL) | MFC (Pichia kudriavzevii [16]): 1.4 µM (≈ 1.29 µg/mL); MIC (Pichia kudriavzevii [13]): 1.3 µM (≈ 1.2 µg/mL); MFC (Candida albicans [17]): 0.7 µM (≈ 0.647 µg/mL); IC50 (Aspergillus fumigatus [18]): 1.4 µM; MIC (Aspergillus fumigatus [18]): 2.7 µM (≈ 2.5 µg/mL); MFC (Aspergillus fumigatus [19]): 5.4 µM (≈ 4.99 µg/mL)
4 | O=C(O)c1cn(C2CC2)c2cc(N3CCNCC3)c(F)cc2c1=O [CIPROFLOXACIN] |  |  |  |  |  |  |  |  |  |  |  |  |  |  | MBC (Staphylococcus aureus [20]): 1.5 µM (≈ 0.497 µg/mL); IC50 (Staphylococcus aureus [6]): 0.2 µM; MBC (Staphylococcus aureus [21]): 3 µM (≈ 0.994 µg/mL)
5 | COc1cccc2c1C(=O)c1c(O)c3c(c(O)c1C2=O)C[C@@](O)(C(=O)CO)C[C@@H]3O[C@H]1C[C@H](N)[C@H](O)[C@H](C)O1 [DOXORUBICIN] |  |  |  |  |  | 4 µM |  | 17 µM | 2.6 µM | > 10 µM | 3.8 µM | 1.5 µM | 3.6 µM |  | 

More lines, main results first:

Row | IC50 (Nakaseomyces glabratus [5]; [22]) | MIC (Nakaseomyces glabratus [5]; [22]) | IC50 (Cryptococcus neoformans [7]) | MIC (Cryptococcus neoformans [7]) | IC50 (Pichia kudriavzevii [13]) | Structure (SMILES) | IC50 [1] | MFC (Cryptococcus neoformans [2]) | IC50 at 48 h [3] | IC50 [4] | IC50 at 48 h [8] | IC50 [9] | IC50 [10] | IC50 [12] | MFC (Nakaseomyces glabratus [14]) | further results
6 | 7.2 µM | 35.2 µM (≈ 10 µg/mL) | 19.3 µM |  | 41.2 µM | O=Cc1c(O)cc(O)c2c1O[C@@H](c1ccccc1)CC2=O | > 10 µM |  | > 10 µM | > 10 µM | > 10 µM | > 10 µM | > 10 µM | > 10 µM | 70.4 µM (≈ 20 µg/mL) | 
7 | 6.7 µM | 35.2 µM (≈ 10 µg/mL) | 63.2 µM | 70.4 µM (≈ 20 µg/mL) | 33.2 µM | O=Cc1c(O)cc2c(c1O)C(=O)C[C@@H](c1ccccc1)O2 | > 10 µM |  | > 10 µM | > 10 µM | > 10 µM | > 10 µM | > 10 µM | > 10 µM | 70.4 µM (≈ 20 µg/mL) | 
8 | 7.4 µM | 35.2 µM (≈ 10 µg/mL) | 44.4 µM | 70.4 µM (≈ 20 µg/mL) | 29.9 µM | O=Cc1c(O)cc(O)c2c1O[C@H](c1ccccc1)CC2=O | > 10 µM | 70.4 µM (≈ 20 µg/mL) | > 10 µM | > 10 µM | > 10 µM | > 10 µM | > 10 µM | > 10 µM |  | 
9 | 12.6 µM | 70.4 µM (≈ 20 µg/mL) | 61.5 µM |  |  | O=Cc1c(O)cc2c(c1O)C(=O)C[C@H](c1ccccc1)O2 | > 10 µM |  | > 10 µM | > 10 µM | > 10 µM | > 10 µM | > 10 µM | > 10 µM | 70.4 µM (≈ 20 µg/mL) | 
10 | 10.8 µM |  |  |  |  | O=Cc1c(O)cc2oc(-c3ccccc3)cc(=O)c2c1O | > 10 µM |  | > 10 µM | > 10 µM | > 10 µM | > 10 µM | > 10 µM | > 10 µM |  | 
11 | 42.9 µM |  | 28.8 µM | 78.1 µM (≈ 20 µg/mL) | 65.5 µM | O=C1CC(c2ccccc2)Oc2cc(O)cc(O)c21 (racemic) | > 10 µM |  | > 10 µM | > 10 µM | > 10 µM | > 10 µM | > 10 µM | > 10 µM |  | 
